Data from PMC3034256 (Chemistry & biology, 2011).
Where “and” joins values, the source holds several entries; their conditions need not be identical. Equal values may be shown once.

Tests used:
PTP1B = molecular target: T1, PTP1B (Homo sapiens, UniProt P18031); test: PTP-catalyzed pNPP hydrolysis, PTP1B; assay type: biochemical
T1 sequence (P18031 1-435): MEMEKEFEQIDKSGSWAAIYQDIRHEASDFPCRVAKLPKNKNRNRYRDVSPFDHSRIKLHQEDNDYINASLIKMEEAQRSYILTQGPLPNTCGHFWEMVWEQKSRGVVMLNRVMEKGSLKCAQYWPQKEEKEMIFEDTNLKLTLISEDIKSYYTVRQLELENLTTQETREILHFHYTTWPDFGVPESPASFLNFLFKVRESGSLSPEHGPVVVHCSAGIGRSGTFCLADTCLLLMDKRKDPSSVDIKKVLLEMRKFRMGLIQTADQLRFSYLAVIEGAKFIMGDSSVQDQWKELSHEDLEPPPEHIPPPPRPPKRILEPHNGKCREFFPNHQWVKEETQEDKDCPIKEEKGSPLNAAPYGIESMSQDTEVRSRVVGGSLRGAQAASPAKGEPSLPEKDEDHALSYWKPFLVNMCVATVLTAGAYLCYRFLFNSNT
Summary of the method: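 pNPP hydrolysis was run at 25 °C in 50 mM 3,3-dimethylglutarate, pH 7.0, 1 mM EDTA, ionic strength 0.15 M (NaCl). pNPP was fixed at each enzyme's experimentally determined Km, and reactions were started with enzyme. They were quenched with NaOH and corrected with no-enzyme controls. p-Nitrophenol was read at 405 nm. IC50 was fitted from AI/A0 = IC50/(IC50+[I]).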

human primary T-cell = details: ref Shim et al., 2002; cited from earlier work

C=C/C(=C/C(=O)C[C@H](C)C[C@@H](C)CC[C@H](O)[C@H](C)C(=O)C[C@@H](O)[C@H](C)[C@@H](C)OC(=O)C[C@@H](O)C1=C(C)C(=O)OC1=O)CC [TTN, tautomycetin]
IC50 (PTP1B): 41.2 ± 4.4 µM
concentration inhibiting human primary T-cell tyrosine phosphorylation (human primary T-cell): 1 µg/mL and 1.65 µM
